Only some compounds are listed: those with a hit (about 3.1% of all), similar ones and a draw of the others.
CHO parental Ca – counter-screen: ATP calcium response change in parental CHO cells; parental CHO-K1, ATP-induced calcium, Fluo-8 fluorescence; inhibition, % at 5.6 µM; actives 0.63% (n = 330,000);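 active = inhibition above that plate's mean sample inhibition plus 3 SD, cut at about 26% in these data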;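 also: 0% = ATP-challenged DMSO wells and 100% = DMSO wells without ATP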
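Measured by: calcium-sensitive Fluo-8 fluorescence / Test system: CHO parental line / Controls: ATP-challenged DMSO wells low, unchallenged DMSO wells high / Measure: % inhibition / Compound: single nominal dose of 5.6 µM per compound / Replicates: single well per compound, no replicates / Reagent: ATP as calcium-mobilizing challenge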
OX1R antag-1 – OX1R (human) antagonism; OX1R-expressing cells, FRET antagonist read-out; inhibition, % at 6.6 µM; actives 1.8% (n = 330,000); in the data active = inhibition mostly above about 38%, no sharp cut-off; inactive = mostly below about 40%;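 also: 0% = agonist challenge alone and 100% = reference antagonist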
Target sequence (O43613 whole entry, looked up): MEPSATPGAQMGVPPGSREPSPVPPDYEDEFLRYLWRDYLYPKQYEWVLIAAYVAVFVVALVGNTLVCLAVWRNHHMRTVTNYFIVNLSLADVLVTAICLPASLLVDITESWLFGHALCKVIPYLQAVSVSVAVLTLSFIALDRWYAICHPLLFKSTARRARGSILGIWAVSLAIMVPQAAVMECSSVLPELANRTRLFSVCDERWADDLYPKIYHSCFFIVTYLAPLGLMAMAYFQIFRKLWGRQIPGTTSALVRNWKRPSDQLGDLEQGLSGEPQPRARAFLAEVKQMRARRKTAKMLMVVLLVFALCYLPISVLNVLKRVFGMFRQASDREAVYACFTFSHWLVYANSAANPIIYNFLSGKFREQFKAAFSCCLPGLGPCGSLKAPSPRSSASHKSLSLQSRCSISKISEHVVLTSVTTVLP
GPR7 antag – antagonists of human GPR7 (neuropeptides B/W receptor 1) | inhibition, % at 4.4 µM | actives 1.1% (n = 290,000) | AID 1861 | P48145 | GPR7-expressing cells, fluorescence antagonist assay; in the data active = inhibition above about 16%, passing the limit was not always enough;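 also: cells stimulated with the agonist NPW; 0% = agonist with vehicle and 100% = vehicle without agonist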
GalR3 antag – antagonists of human GalR3. inhibition, % at 3 µM. AID 651719. actives 0.44% (n = 360,000). HEK293 GalR3-CNG cAMP membrane potential fluorescence; galR3 body fused to GalR1 C-terminus;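 active = inhibition above the screen-wide average plus 3 SD, cut at about 13% in these data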;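 also: forskolin and galanin both at EC90 stimulate the cells; cAMP rise reported by CNG channel membrane potential dye signal; 0% = forskolin plus galanin with DMSO and 100% = forskolin alone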
Target sequence (O60755 1-299 limits assumed): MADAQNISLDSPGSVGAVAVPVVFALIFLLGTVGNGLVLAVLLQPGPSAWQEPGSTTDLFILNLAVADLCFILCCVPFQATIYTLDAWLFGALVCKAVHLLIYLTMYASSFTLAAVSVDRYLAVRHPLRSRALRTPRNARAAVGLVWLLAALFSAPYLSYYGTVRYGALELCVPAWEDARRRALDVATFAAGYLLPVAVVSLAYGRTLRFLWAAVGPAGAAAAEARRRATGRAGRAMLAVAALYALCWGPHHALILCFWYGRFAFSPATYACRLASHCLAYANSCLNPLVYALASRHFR
OX1R antag-2 – blocks the human orexin 1 receptor. CHO/OX1R cells, Fluo-8 calcium fluorescence, orexin A. inhibition, % at 5 µM. actives 0.43% (n = 330,000). AID 434989;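 active = inhibition above its plate's threshold, mean inhibition of all tested compounds on the plate plus 3 SD, cut at about 37% in these data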;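 also: 0% = orexin A challenge wells and 100% = SB-334867-A antagonist wells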
GPR7 antag conf – human GPR7 antagonism, confirmation assay | shares compounds with GPR7 antag | GPR7-expressing cells, calcium fluorescence antagonist mode | inhibition, % at 4.4 µM | actives 52% (n = 2,400) | AID 1952; in the data active = inhibition above about 24%;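 also: stimulated with the GPR7 agonist NPW; 0% = agonist plus vehicle and 100% = vehicle alone without agonist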
MCHR1 antag – counter-screen for GPR7 antagonists: antagonists of human MCHR1; shares compounds with GPR7 antag; MCHR1-expressing cells, fluorescence antagonist assay; inhibition, % at 4.4 µM; actives 62% (n = 2,400); AID 2148; in the data active = inhibition above about 22%;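 also: 0% = vehicle with agonist and 100% = vehicle without agonist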
OX1R Fluo8 conf – confirmation of human orexin 1 receptor antagonists; CHO/OX1R cells, orexin A calcium Fluo-8 fluorescence; shares compounds with OX1R antag-2; actives 38% (n = 1,100); inhibition, % at 5 µM; in the data active = inhibition above about 29%;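 also: 0% = agonist challenge alone and 100% = reference antagonist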
CHO Ca triplic – counter-screen for OX1R antagonists: effect in parental CHO cells; shares compounds with OX1R antag-2; parental CHO-K1, ATP-induced calcium, Fluo-8 fluorescence; inhibition, % at 5.6 µM; actives 9.3% (n = 1,100); AID 492965;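 active = inhibition above a per-plate limit, the mean inhibition of that plate's test compounds plus 3 SD, cut at about 25% in these data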;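 also: 0% = ATP challenge with DMSO and 100% = DMSO without ATP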
OX1R HTRF confirm – confirmation of human orexin 1 receptor antagonists, HTRF format; shares compounds with OX1R antag-1; OX1R-expressing cells, HTRF antagonist assay; inhibition, % at 6.6 µM; actives 49% (n = 1,800); in the data active = inhibition above about 55%;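 also: CHO cells expressing OX1R stimulated with orexin A at about EC80; 0% = agonist challenge alone and 100% = reference antagonist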
CHO-K1 HTRF cnt – signal in parental CHO-K1 cells, OX1R antagonist counter-screen. shares compounds with OX1R antag-1. HTRF counterscreen. inhibition, % at 6.6 µM. actives 48% (n = 1,800). AID 493232; in the data active = inhibition above about 17%;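 also: 0% = agonist challenge with vehicle and 100% = vehicle alone without agonist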
GalR3 antag conf – confirmation of human galanin receptor 3 antagonists; AID 652245; shares compounds with GalR3 antag; actives 59% (n = 1,600); inhibition, % at 3 µM; HEK293 GalR3 CNG cAMP biosensor, membrane potential fluorescence; galR3 fused to GalR1 carboxy tail; challenged with forskolin and galanin at EC90;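 active = inhibition above the primary screen's cutoff, the mean inhibition of all screened compounds plus 3 SD, cut at about 13% in these data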;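 also: 0% = forskolin plus galanin and 100% = forskolin alone with DMSO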
HEK-CNG parental – parental cell agonism counter-screen for GalR3 antagonists; AID 652268; activation, % at 3 µM; shares compounds with GalR3 antag; HEK293-CNG parental cells, cAMP membrane potential fluorescence; normalised: DMSO wells 0%, forskolin wells 100%; actives 10% (n = 1,600); in the data active = activation above about 1.3%
Numbers without * were called inactive; / = not tested or not shown.

SMILES	CHO parental Ca	OX1R antag-1	GPR7 antag	GalR3 antag	OX1R antag-2	others
COC(=O)C1=C(c2cccc(C#N)c2)C[C@@H]2CC[C@H]1N2C(=O)N1CCCCC1	-13.5	6.6	/	-2.5	-6.2
COC(=O)C1C(OC(=O)c2ccccc2)CC2CCC1[N+]2(C)C (centres undefined)	/	/	/	-1.0	/
CCCCCCn1c(O)c(C=Nc2c(C)n(C)n(-c3ccccc3)c2=O)c(=O)[nH]c1=O	-19.7	28.8	-19.9	-0.6	-23.2
CCOC(=O)C(O)(c1ccc(NC(=S)NC(=O)c2ccc(Cl)cc2Cl)c(C)c1)C(F)(F)F (centres undefined)	49.8*	11.5	88.4*	45.1*	47.3*	GPR7 antag conf=93.3*;MCHR1 antag=97.0*;GalR3 antag conf=49.7*;HEK-CNG parental=-0.9
CN(C)C1(CNC(=O)Nc2ccc(Cl)c(Cl)c2)CCCCC1	-19.2	19.2	30.3*	-12.9	-12.9	GPR7 antag conf=42.9*;MCHR1 antag=47.1*
O=[N+]([O-])c1ccc(N2CCCC2)c2ccncc12	-3.4	86.7*	-3.4	-7.3	-15.5	OX1R HTRF confirm=43.8;CHO-K1 HTRF cnt=69.0*
c1ccc2c[n+](CCCCCCCCCC[n+]3ccc4ccccc4c3)ccc2c1	/	/	/	-4.8	/
Cc1cccc(N=C2c3cc([N+](=O)[O-])ccc3-c3c2cc([N+](=O)[O-])cc3[N+](=O)[O-])c1	/	/	/	-2.6	/
CCc1ccc(NC(=O)CCNC(=O)N2C[C@H]3C[C@@H](C2)c2cccc(=O)n2C3)cc1	-0.7	13.3	-12.3	-9.5	-0.9
COC(=O)C1=C(c2ccc(F)cc2OCc2ccccc2)C[C@@H]2CC[C@H]1N2C(=O)NCCOc1ccccc1Cl	-22.8	31.2	/	-6.3	56.3*	OX1R Fluo8 conf=18.6;CHO Ca triplic=-18.4
CCOC(=O)Cn1cc(C(=O)c2ccccc2F)c2ccccc21	-16.1	9.7	-11.8	-2.4	-19.6
Cc1nn(C)c(C)c1P(=S)(c1c(C)nn(C)c1C)N(C)C	-1.7	4.1	25.9*	-4.6	-9.9	GPR7 antag conf=-11.1;MCHR1 antag=-3.5
CCN(CC)c1ccc(/C=C/[N+](=O)[O-])cc1	50.7*	48.4	22.1*	-5.6	52.6*	GPR7 antag conf=55.1*;MCHR1 antag=84.5*
COc1ccc(C(=O)OC2C[C@H]3CC[C@@H](C2)N3O)cc1OC (some centres undefined)	-0.9	16.5	-15.3	-8.3	-11.4
COc1ccc(-n2c(O)c(/C=C/C=Nc3ccccc3)c(=O)[nH]c2=O)cc1	19.3	33.9	5.3	-3.0	45.0*	OX1R Fluo8 conf=24.5;CHO Ca triplic=31.8*
C[C@H](CO)N1C[C@H](C)[C@H](CN(C)C(=O)Oc2cccc3ccccc23)OCc2cnnn2CCCC1=O	/	/	/	-6.7	/
CCCCn1c(N)c(C(=O)OCC2CCCO2)c2nc3ccccc3nc21 (centres undefined)	-23.3	99.9*	19.2	/	77.7*	OX1R Fluo8 conf=-3.1;CHO Ca triplic=-4.7;OX1R HTRF confirm=33.6;CHO-K1 HTRF cnt=13.8
O=[N+]([O-])c1ccc(N2CCNCC2)c2ncccc12	/	/	3.0	/	/
CC(=O)c1cn(CC(=O)NCCc2c[nH]c3ccccc23)c2ccccc12	11.5	20.4	25.1*	17.6*	-1.1	GPR7 antag conf=2.9;MCHR1 antag=51.4*;GalR3 antag conf=58.1*;HEK-CNG parental=-0.2
O=C1OC(c2ccc([N+](=O)[O-])cc2)=N/C1=C/N1CC2CC(C1)c1cccc(=O)n1C2 (centres undefined)	-16.2	80.4*	-6.2	-2.9	-5.0	OX1R HTRF confirm=24.9;CHO-K1 HTRF cnt=17.7*
O=C1NC(=O)N(c2ccc3c(c2)OCO3)C(=O)/C1=C\c1ccc(-c2ccccc2C(=O)O)o1	-4.2	32.0	-19.2	2.2	-13.6
CCCCCCC[n+]1ccc(-c2cc[n+](CCCCCCC)cc2)cc1	-10.4	140.1*	0.4	-2.8	-10.4	OX1R HTRF confirm=60.3*;CHO-K1 HTRF cnt=91.5*
O=S(=O)(c1cc(Cl)cc(Cl)c1)N1Cc2cc(-c3ccccc3)ccc2-n2nncc2C1	/	/	/	-6.1	/
CN1CCN(c2ccc([N+](=O)[O-])c3cccnc23)CC1	-16.5	128.2*	11.5	-10.0	-21.2	OX1R HTRF confirm=43.1;CHO-K1 HTRF cnt=64.2*
COc1ccccc1CNC(=O)CCC(=O)N1C[C@H]2C[C@@H](C1)c1cccc(=O)n1C2	-9.3	12.5	-1.9	-7.6	-3.4
SMILES	CHO parental Ca	OX1R antag-1	GPR7 antag	GalR3 antag	OX1R antag-2	others
O=C1NC(=O)C(=Cc2ccc(N3CCOCC3)o2)C(=O)N1	2.6	92.2*	-5.5	-4.8	-15.1	OX1R HTRF confirm=49.6;CHO-K1 HTRF cnt=99.2*
CN(C)C1(CNC(=O)c2ccc(NS(=O)(=O)c3ccc(Cl)c(Cl)c3)cc2)CCCCC1	-7.9	3.9	/	-1.6	-5.6
CCOC(=O)Cn1cc([N+](=O)[O-])nc1[N+](=O)[O-]	-0.2	92.3*	-4.8	3.5	-13.5	OX1R HTRF confirm=42.1;CHO-K1 HTRF cnt=53.2*
C[C@]12CC[C@H](O)CC1=CCC1C2CC[C@]2(C)C(=O)[C@H](Br)CC12 (some centres undefined)	-14.7	6.6	/	-5.1	6.4
CCOc1cccc(CNCCc2c(C)[nH]c3ccc(OC(F)(F)F)cc23)c1O	85.0*	15.0	53.4*	72.5*	55.3*	GPR7 antag conf=84.2*;MCHR1 antag=95.1*;GalR3 antag conf=95.6*;HEK-CNG parental=-0.4
CC(C)COC(=O)c1ccccc1C(=O)OCC(C)C	-14.3	6.7	/	-6.4	-8.4
COc1cccc2c1N=C1CCCC3CN(C(C)=O)CCC123 (centres undefined)	/	/	/	-5.4	/
CC1(CCO)C(=O)NC(=S)NC1=O	/	/	/	1.0	/
CN(C)P1(N(C)C)=Nc2c(c(N)nn2C)C(c2ccccc2)=N1	-9.6	17.6	-7.6	-4.3	89.1*	OX1R Fluo8 conf=2.8;CHO Ca triplic=1.9
CC1=NNC(=O)C1Br (centres undefined)	/	/	/	-3.4	/
Cc1ccc(C)c(NP(=O)(Oc2ccccc2)Oc2ccccc2)c1	14.0	42.5*	5.3	-14.6	81.2*	OX1R Fluo8 conf=11.5;CHO Ca triplic=-14.1;OX1R HTRF confirm=58.5*;CHO-K1 HTRF cnt=13.2
